Most compounds without a hit are left out; they make up all but 3.3% or so of the library.
PfM18AAP inh = PfM18AAP inhibitors, malaria aminopeptidase, primary screen, biochemical, QFRET, recombinant enzyme. H-Glu-NHMec fluorogenic cleavage. inhibition, % at 7.35 µM. AID 1822, 2009. M18 aspartyl aminopeptidase (Plasmodium falciparum 3D7). 290,000 compounds, 1.2% hits;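 active = inhibition above the campaign mean inhibition over all tested compounds plus 3 SD, cut at about 28% in these data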;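 also: 0% = plate median of test compound wells and 100% = 2 mM ZnCl2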
HTR2A ag = mouse Htr2a agonists via beta-arrestin recruitment, primary screen, cell-based, luminescence. AID 624169, 2012. 5-hydroxytryptamine receptor 2A (Mus musculus), P35363. activation, % at 7.6 µM. 360,000 compounds, 0.66% hits. CHO-K1 mHTR2A beta-arrestin complementation; percent of 30 µM serotonin response;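 active = activation above a run cutoff, the mean activation of all tested compounds plus 3 SD, cut at about 14% in these data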;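 also: 0% = plate median of compound wells and 100% = 30 µM serotonin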
Target sequence (P35363 whole entry, looked up): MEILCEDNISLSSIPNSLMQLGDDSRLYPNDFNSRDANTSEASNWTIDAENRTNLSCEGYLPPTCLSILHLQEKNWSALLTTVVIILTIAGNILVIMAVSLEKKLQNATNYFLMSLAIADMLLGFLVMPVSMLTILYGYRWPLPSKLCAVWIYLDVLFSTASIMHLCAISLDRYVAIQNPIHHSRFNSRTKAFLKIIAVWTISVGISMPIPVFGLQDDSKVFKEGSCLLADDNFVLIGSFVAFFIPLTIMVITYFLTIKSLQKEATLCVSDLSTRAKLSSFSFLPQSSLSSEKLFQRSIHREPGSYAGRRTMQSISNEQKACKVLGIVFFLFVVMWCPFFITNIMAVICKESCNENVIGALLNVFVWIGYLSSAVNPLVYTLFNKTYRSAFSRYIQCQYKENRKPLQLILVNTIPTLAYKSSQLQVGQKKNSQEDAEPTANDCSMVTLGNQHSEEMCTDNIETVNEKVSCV
Hep lipid drop = inhibitors of hepatocyte lipid droplet formation, primary screen, imaging, high-throughput imaging, BODIPY stain; AML12 mouse hepatocytes, oleate lipid droplets; inhibition, % at 6.5 µM; 240,000 compounds, 0.4% hits;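 active = lipid droplet intensity inhibited by at least 50%, with more than 500 cells counted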
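Assay system: AML12 mouse liver cells | Compound dosing: One dose, 6.5 µM compound | Read-out basis: Droplet intensity reduction, % inhibition | Measured by: Fluorescence imaging, 20x objective, two fields per well | Schedule: Overnight treatment with compound plus oleate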
Arrestin-AP2 inh = inhibitors of beta-arrestin/AP2 binding, primary screen, biochemical, GPCR trafficking, flow cytometry; beta-arrestin 1 C-terminal peptide binding to AP2 beta2-adaptin appendage (human); FITC-arrestin peptide / GST-AP2 beads; AP2 beta2 appendage carries R879A mutation; inhibition, % at 10 µM; 340,000 compounds, 0.31% hits;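 active = inhibition above a set limit, near 3 SD of compounds lacking own fluorescence, cut at about 54% in these data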;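 also: plate controls were DMSO wells for no effect and 5 µM unlabelled arrestin peptide for full effect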
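system = GST-tagged AP2 beta2-adaptin appendage (R879A) on 4 µm glutathione beads | reagent = FITC-labelled arrestin peptide probe, 50 nM final | schedule = compound with beads 12 min RT, then probe 1 h RT | signal = HyperCyt-sampled flow cytometry, FL1 channel, ex 488/em 535 nm | read-out = percent response from loss of bead-bound FITC fluorescence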
CendR NRP1 mod = modulators of CendR peptide binding to NRP-1, primary screen, biochemical, fluorescence polarization, uHTS; FAM-RPARPAR peptide binding to NRP-1; 360,000 compounds, 0.85% hits; Neuropilin-1 (Homo sapiens), O14786; inhibition, % at 25 µM; AID 602438, 2012;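 active = inhibition or corrected inhibition above about 18%, plus a signal ratio from 0.5 to 1.5, limit read from the data, passing the limit was not always enough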
HGIII-sPLA2 inh = human group III sPLA2 inhibitors, primary screen, biochemical, QFRET, BODIPY PC-A2 liposome substrate; inhibition, % at 12.2 µM; 370,000 compounds, 0.56% hits; QFRET BODIPY PC-A2 liposome hydrolysis, fluorescence;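 active = inhibition above mean plus 3 SD of compounds lying within the high and low control bounds, cut at about 19% in these data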;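 also: 0% = median of test compound wells and 100% = no enzyme DMSO wells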
The depositor's hits bear a star; · = not tested or not shown.

SMILES | PfM18AAP inh | HTR2A ag | Hep lipid drop | Arrestin-AP2 inh | CendR NRP1 mod | HGIII-sPLA2 inh
Cc1nc(Nc2ccc(S(N)(=O)=O)cc2)oc1C | 10.1 | -1.0 | · | -2.2 | 25.9* | -2.5
C=CCOc1ccc(/C=C2/C(=O)ON=C2C)cc1OC | 29.6* | 2.6 | -12.4 | -8.3 | 1.8 | 0.3
Cc1ccc(C(=O)NCC(=O)NCCSc2ccc(Br)cc2)cc1 | · | 6.8 | · | -7.9 | 4.5 | -0.3
C[C@H](O)[C@@H]1CN2CCc3ccc(-c4ccc5c(c4)OCO5)cc3[C@@H]2C[C@@H]1N(C)C(=O)c1cccc(Cl)c1 | · | · | · | · | · | -7.3
Cc1ccc(-n2nnnc2-c2cnc(-c3cccnc3)nc2C(F)(F)F)cc1 | 4.4 | 7.8 | 8.6 | -12.3 | 19.6* | 9.6
Cc1ccc(S(=O)(=O)N2CCN(C(=O)CSc3n[nH]c(N)n3)CC2)c(C)c1 | · | 5.9 | · | -15.4 | 5.4 | 5.1
CCOC(=O)C1CCN(C(=O)c2ccc(Cl)c(S(=O)(=O)N3CCCC3)c2)CC1 | -1.6 | -8.5 | 1.7 | 0.3 | 30.4* | -4.4
COCCNC(=O)C1CCCN(C(=O)C2(c3ccc(Cl)cc3)CCCC2)CC1 (stereo not drawn) | · | -1.5 | · | · | 2.2 | 2.8
COc1cccc(CN2CCN(Cc3ccco3)CC2)c1 | -1.8 | -7.4 | -4.2 | -1.2 | 21.5* | 1.5
CCOC(=O)[C@H]1[C@H]2COc3ccccc3[C@@H]2N2C(=O)c3cc(OC)ccc3NC(=O)[C@@]12C | · | 6.0 | · | 1.9 | 11.6 | -5.8
Cc1ccc(F)c(S(=O)(=O)NC(=O)C2(C)CCN2C(=O)c2ccc(C3CCCCC3)cc2)c1 (stereo not drawn) | · | 5.8 | · | · | 26.5* | -5.8
O=C1CC(=O)Nc2cc(S(=O)(=O)N3CCN(c4ccc([N+](=O)[O-])cc4)CC3)ccc2N1 | 8.2 | -2.0 | 11.3 | -0.8 | 0.0 | -5.4
Cc1ccc(NC(=S)NNc2ncc(C(F)(F)F)cc2Cl)cc1 | 19.8 | -12.4 | 27.9 | 39.4 | 5.1 | 18.5
O=C(COc1cccc(C(F)(F)F)c1)Nc1cccc(S(=O)(=O)NC2=NCCCCC2)c1 | · | -7.4 | · | -2.2 | 11.7 | -14.4
O=C(O)c1ccc(S(=O)(=O)/N=C2\C=C(Nc3ccccc3F)C(=O)c3ccccc32)cc1 | 11.5 | 4.5 | -28.0 | -3.1 | 19.0* | -2.4
CCc1ccccc1NC(=O)NC1CC2CCC(C1)N2Cc1ccco1 (stereo not drawn) | -5.9 | -7.2 | 9.7 | 7.8 | 19.7* | -3.2
N/C(=N\OC(=O)c1cccs1)C1(c2ccc(Cl)cc2Cl)CC1 | -1.4 | -3.9 | 0.7 | 40.6 | 36.7* | -3.4
Cn1ccnc1SCC(=O)Nc1ccc([N+](=O)[O-])cn1 | -4.2 | 6.1 | 0.6 | 3.8 | 3.0 | -1.7
COCCC(=O)N1CCC(Oc2ccc(C(=O)NCCn3cccn3)cc2)CC1 | 1.4 | 1.2 | -0.4 | 40.1 | 36.3* | -2.3
CC(=O)Nc1ccc(C=NNc2ccc(S(=O)(=O)Nc3ccccc3C(=O)O)cc2[N+](=O)[O-])cc1 | · | -2.8 | · | -5.0 | -8.5 | -19.7
CCN(CC)c1ccc(NC(=O)c2ccc3c(c2)c(C)c(C)n3C)cc1 | 3.7 | -3.0 | 71.2* | 42.3 | -5.2 | 2.4
CCOC(=O)C1=CCN(S(=O)(=O)c2ccccc2F)C1c1ccc(Cl)c(Cl)c1 (stereo not drawn) | · | -6.4 | · | · | 4.4 | -3.5
COc1cccc2c1cc1c(=O)n(CC(=O)N3CCCCCC3)nc(C)n12 | 3.4 | 3.3 | -0.3 | -0.1 | 24.2* | 2.3
O=C(NC1CC1)c1ccc(COc2ccc(F)cc2)o1 | 1.8 | 3.3 | · | -4.5 | 24.7* | 0.4
CCOC(=O)C1CCCN(CCC(=O)Nc2cc(C)ccc2C)C1 (stereo not drawn) | -2.9 | -2.2 | 2.9 | -7.5 | -2.3 | 4.0
SMILES | PfM18AAP inh | HTR2A ag | Hep lipid drop | Arrestin-AP2 inh | CendR NRP1 mod | HGIII-sPLA2 inh
Cc1ccc2c(c1)c1nnc(SCC(=O)N3CCCc4ccccc43)nc1n2CC(=O)O | -11.0 | -5.3 | 6.2 | -1.6 | 23.7* | -1.0
Cc1ccc(-c2nc3cc(C)c(Br)c(C)n3c2Cc2ccsc2)cc1 | · | 2.3 | · | · | -12.4 | 1.5
COc1ccc(/C=N/NC(=S)Nc2ccccc2[N+](=O)[O-])cc1O | 17.6 | -7.6 | -1.2 | -1.7 | -0.2 | 20.0*
OC1=C(O)c2nc3cc(F)ccc3nc21 | -1.3 | 5.7 | -7.3 | 33.3 | -2.1 | -6.2
CNC(=S)NNc1nncc2ccccc12 | 30.1* | -2.1 | -16.7 | 14.6 | 2.4 | 3.9
CC(=O)Cc1nsc(NC(=O)c2cn(-c3ccccc3)nc2-c2ccc(Br)cc2)n1 | 7.2 | 1.3 | -0.8 | 30.3 | 32.4* | 10.8
CN(C)c1cc(N/N=C\c2ccccc2)nc(N(C)C)n1 | 10.2 | -18.7 | -4.5 | -12.6 | 35.4* | 7.8
CC(=O)Nc1ccc(NC(=O)C2CCN(c3c(Cc4ccccc4)c(C)nc4ncnn34)CC2)cc1 | 0.7 | 3.7 | · | 0.7 | -0.2 | 4.6
CN(C)c1ccc(CC(=O)N2CCCC(c3cc(C(=O)Nc4ccc5c(c4)OCO5)no3)C2)cc1 (stereo not drawn) | · | -5.0 | · | · | 33.1* | 5.6
Cc1ccccc1NC1=C/C(=N\S(=O)(=O)c2ccc(C(=O)O)cc2)c2ccccc2C1=O | -2.2 | -13.7 | -16.1 | 17.0 | 24.1* | -3.8
OCC[C@@H]1C[C@H](O)[C@@H](O)[C@]2(OCCc3cc(C(F)(F)F)ccc32)O1 | · | -2.3 | · | · | -11.8 | 5.0
CCCCNC(=O)Oc1c(Br)cc2sc(=O)oc2c1Br | 29.6* | · | 4.6 | · | · | ·
CCCC(C)NC(=O)CN(Cc1ccco1)S(=O)(=O)c1ccccc1 (stereo not drawn) | · | 0.7 | · | 1.1 | 22.8* | -0.9
NC(=O)C1CC(=O)N(c2ccc(OCc3ccc(Cl)cc3Cl)cc2)C1 (stereo not drawn) | -2.6 | 1.7 | 6.4 | 7.9 | -17.3 | 8.2
COc1ccc(C)cc1S(=O)(=O)N(CC(=O)O)c1ccccc1 | 12.9 | 6.0 | -4.9 | 11.7 | 5.3 | 7.3
CCN1/C(=C/C=C/C=C/c2sc3ccccc3[n+]2CC)Sc2ccccc21 | 37.3* | · | -218.9 | · | · | ·
CC[C@H](CCC(=O)N(c1ccccc1)c1ccccc1)C1CC1 | · | · | · | · | · | 1.2
Cc1ccc(CNC(=O)C2CCC(=O)N(C3CC3)C2)cc1 (stereo not drawn) | -11.4 | 1.4 | -1.7 | 6.6 | 27.6* | -0.7
Cc1cccc(N2C(=O)C(Cl)=C(Nc3c(C)n(C)n(-c4ccccc4)c3=O)C2=O)c1C | 7.5 | -0.4 | -2.3 | 17.4 | 26.0* | -1.5
O=c1oc(/C=C/c2ccccc2)nc2sc3c(c12)CCC3 | -2.5 | 1.1 | 16.4 | 2.4 | 25.1* | 0.2
O=C(Cc1ccccc1)NCCn1ccc2ccccc21 | -3.0 | 6.2 | -14.1 | 6.5 | 1.8 | -9.8
O=C(Nc1ccc(F)c(Cl)c1)c1cc(C2CCCN(C(=O)c3cccs3)C2)on1 (stereo not drawn) | · | -0.7 | · | · | -7.6 | -16.6
